Molecules are shown by their SMILES. Some results are limits rather than exact numbers.

17 compounds from ChEMBL document CHEMBL2417404, “Synthesis and structure-activity relationship (SAR) of 2-methyl-4-oxo-3-oxetanylcarbamic acid esters, a class of potent N-acylethanolamine acid amidase (NAAA) inhibitors” (J Med Chem, 2013) can be followed below.

The target in assay [1] is T1, N-acylethanolamine-hydrolyzing acid amidase (Rattus norvegicus, UniProt Q5KTC7).
T1 sequence (Q5KTC7 whole entry): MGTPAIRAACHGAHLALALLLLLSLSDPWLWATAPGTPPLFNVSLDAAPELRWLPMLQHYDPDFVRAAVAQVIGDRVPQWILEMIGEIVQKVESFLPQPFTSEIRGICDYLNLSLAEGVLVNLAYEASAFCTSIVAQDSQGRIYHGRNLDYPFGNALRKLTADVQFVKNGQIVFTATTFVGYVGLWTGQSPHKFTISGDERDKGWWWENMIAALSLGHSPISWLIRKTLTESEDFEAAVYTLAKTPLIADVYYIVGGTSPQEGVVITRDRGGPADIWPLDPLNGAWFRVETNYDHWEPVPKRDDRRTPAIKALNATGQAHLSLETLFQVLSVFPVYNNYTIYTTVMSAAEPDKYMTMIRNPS
Briefly: Inhibition of Sprague Dawley rat lung native NAAA enzyme using heptadecenoylethanolamide as substrate preincubated for 30 mins followed by substrate addition measured after 30 mins by UPLC-MS analysis. An outline of the steps:
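Native enzyme from lungs of male Sprague-Dawley rats (275-300 g). Lungs were homogenized in 20 mM Tris-HCl pH 7.4 with 0.32 M sucrose, spun at 800g, then the supernatant at 12000g. The pellet was freeze/thawed in PBS, and the final 105000g pellet was used. Protein (10 μg) was preincubated with compound or vehicle for 30 min at 37 °C in NaH2PO4/citrate buffer pH 4.5 with 0.1% Triton X-100 and 3 mM DTT. Then 50 μM substrate, 37 °C, 30 min, duplicates. Heptadecenoic acid quantified against heptadecanoic acid internal standard. IC50 by fixed-slope nonlinear regression.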

Assay [2] is described as follows: Selectivity ratio of IC50 for rat NAAA to IC50 for human NAAA.
For assay [3], the target named is T2, Fatty-acid amide hydrolase 1 (Rattus norvegicus) (UniProt P97612).
T2 sequence (whole entry): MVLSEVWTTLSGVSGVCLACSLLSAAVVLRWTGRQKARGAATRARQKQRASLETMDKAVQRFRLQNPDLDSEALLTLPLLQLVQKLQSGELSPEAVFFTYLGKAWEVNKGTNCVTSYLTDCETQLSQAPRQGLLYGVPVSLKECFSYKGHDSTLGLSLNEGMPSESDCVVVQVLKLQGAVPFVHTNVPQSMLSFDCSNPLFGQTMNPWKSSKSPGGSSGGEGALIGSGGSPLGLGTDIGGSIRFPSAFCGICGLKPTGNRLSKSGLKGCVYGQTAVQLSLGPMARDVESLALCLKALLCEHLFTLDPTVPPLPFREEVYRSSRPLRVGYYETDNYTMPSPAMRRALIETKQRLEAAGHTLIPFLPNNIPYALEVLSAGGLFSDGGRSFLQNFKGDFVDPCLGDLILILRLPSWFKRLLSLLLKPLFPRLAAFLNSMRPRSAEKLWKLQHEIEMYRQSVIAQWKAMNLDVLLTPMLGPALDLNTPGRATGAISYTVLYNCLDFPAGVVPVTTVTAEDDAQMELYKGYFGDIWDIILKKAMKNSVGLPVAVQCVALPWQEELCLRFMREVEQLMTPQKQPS
Briefly: Inhibition of rat brain FAAH using [3H]anandamide as substrate preincubated at 10 uM for 10 mins followed by substrate addition by liquid scintillation counting. The essentials: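 Rat brain homogenate (50 μg protein) was preincubated with compound for 10 min. Then 30 min at 37 °C with 1 μM cold AEA plus 0.6 nM [3H]AEA in 50 mM Tris pH 7.4 containing 0.05% fatty-acid-free BSA. Stopped with cold CHCl3/MeOH 1:1, and the aqueous phase was counted.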

Assay [4] addresses T3, Acid ceramidase (Rattus norvegicus) (UniProt Q6P7S1).
T3 sequence (whole entry): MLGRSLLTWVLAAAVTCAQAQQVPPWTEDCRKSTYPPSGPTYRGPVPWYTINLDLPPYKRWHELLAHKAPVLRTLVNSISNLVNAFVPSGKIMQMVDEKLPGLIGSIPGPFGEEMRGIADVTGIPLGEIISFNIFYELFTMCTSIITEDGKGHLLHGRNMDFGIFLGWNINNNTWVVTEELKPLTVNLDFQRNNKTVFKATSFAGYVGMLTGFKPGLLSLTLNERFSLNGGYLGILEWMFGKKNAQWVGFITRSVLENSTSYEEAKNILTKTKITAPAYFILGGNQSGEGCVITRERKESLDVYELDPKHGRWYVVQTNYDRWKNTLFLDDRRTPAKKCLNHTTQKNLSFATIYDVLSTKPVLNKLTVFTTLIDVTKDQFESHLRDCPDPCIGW
The experiment in a line: Inhibition of rat lung acid ceramidase overexpressed in HEK293 cells using N-Lauroyl ceramide as substrate preincubated at 10 uM for 30 mins followed by substrate addition by LC-MS analysis. It is filed as cell-based. An outline of the steps:
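Enzyme (25 μg) from HEK293 cells overexpressing rat AC was preincubated with compound for 30 min at 37 °C in 100 mM NaH2PO4, 100 mM trisodium citrate, 0.1% Triton X-100, 3 mM DTT, pH 4.5. Then 100 μM N-lauroyl ceramide was added. Lauric acid (m/z 199) was measured by negative-ion LC-MS with heptadecanoic acid (m/z 269) as internal standard.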

For assay [5], the target named is T4, N-acylethanolamine-hydrolyzing acid amidase (Homo sapiens, UniProt Q02083).
T4 sequence (Q02083 whole entry): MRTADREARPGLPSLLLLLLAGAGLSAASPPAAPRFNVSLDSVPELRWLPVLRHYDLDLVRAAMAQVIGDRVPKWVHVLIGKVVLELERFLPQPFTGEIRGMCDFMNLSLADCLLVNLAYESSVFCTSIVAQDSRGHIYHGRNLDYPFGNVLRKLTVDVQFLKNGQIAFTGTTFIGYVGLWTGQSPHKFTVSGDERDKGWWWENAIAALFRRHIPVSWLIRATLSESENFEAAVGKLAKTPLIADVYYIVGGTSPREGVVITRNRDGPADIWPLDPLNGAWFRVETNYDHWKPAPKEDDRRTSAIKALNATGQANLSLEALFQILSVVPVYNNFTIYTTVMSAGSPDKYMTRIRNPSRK
Briefly: Inhibition of C-terminal His-6-tagged recombinant human spleen NAAA enzyme expressed in HEK293 cells. It is filed as cell-based. The essentials:
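Stable HEK293 clone (G418 selection) expressing h-NAAA; cell pellets sonicated, then membrane fraction prepared by centrifugation with a freeze/thaw step. 10 μg protein preincubated 30 min at 37 °C with inhibitor in citrate/phosphate buffer pH 4.5 (0.1% Triton X-100, 3 mM DTT). Duplicates then given 50 μM 10-cis-heptadecenoylethanolamide for 30 min at 37 °C. Heptadecenoic acid measured by UPLC-MS; IC50 from fixed-slope nonlinear regression.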

For orientation: IC50 means the midpoint of a concentration-inhibition curve. On to `CC(C)C(CCCCc1ccccc1)OC(=O)N[C@H]1C(=O)O[C@H]1C` (stereo partly drawn), for which the IC50 in assay [1] (read-out: IC50) worked out at 80 nM.
On the same count and under the same terms, next, `C[C@@H]1OC(=O)[C@@H]1NC(=O)OCc1cccc(-c2ccccc2)c1`: 23000 nM; `CC(C)C(CCCCc1ccccc1)OC(=O)N[C@H]1C(=O)O[C@H]1C` (single isomer, unassigned; diastereomer 2): 12200 nM.
As usually defined, the inhibition is the change of the read-out against control, counted positive when it falls. Turning to `C[C@@H]1OC(=O)[C@@H]1NC(=O)OCCCCCC1CCCCC1`, the Ratio IC50 in assay [2] is 2. The inhibition in assay [3] and in assay [4] was less than 10% in each case. In addition, the IC50 in assay [1] (read-out: IC50) is 13 nM.
For the compound `C[C@@H]1OC(=O)[C@@H]1NC(=O)OCCCCCc1ccccc1`, the Ratio IC50 in assay [2] stood at 2. For the same compound, the inhibition in assay [3] and in assay [4] was less than 10% in each case.
In the case of `C[C@@H]1OC(=O)[C@@H]1NC(=O)OCCCOCc1ccccc1`, the Ratio IC50 in assay [2] was 2. The inhibition in assay [3] and in assay [4] was less than 10% each time. In addition, the IC50 in assay [5] was found to be 20 nM.
For `C[C@@H]1OC(=O)[C@@H]1NC(=O)OCc1ccc(-c2ccccc2)cc1`, the results for the inhibition in assay [3] and in assay [4] were less than 10% and 30%, respectively.
For `CCCCCCCC(C)OC(=O)N[C@H]1C(=O)O[C@H]1C` (mixture of isomers), the IC50 in assay [1] (read-out: IC50) turned out to be 60 nM.
The same measure, in the same setting: the value for `C[C@H]1OC(=O)[C@@H]1NC(=O)OCCCCCc1ccccc1` was 20 nM; that for `CC(CCCCc1ccccc1)OC(=O)N[C@H]1C(=O)O[C@H]1C` (single isomer, unassigned; diastereomer 2) was 5100 nM.
With `C[C@@H]1OC(=O)[C@@H]1N(C)C(=O)OCCCCCc1ccccc1`, in assay [1], the IC50 result is reported as “Not Active”.
Consider `CCCCCCC[C@@H](C)OC(=O)N[C@H]1C(=O)O[C@H]1C`, for which, in assay [1] (read-out: IC50), the IC50 was determined as 270 nM.
Consider `CCCCCCC[C@H](C)OC(=O)N[C@H]1C(=O)O[C@H]1C`, for which, in assay [2], the Ratio IC50 worked out at 2. The inhibition was determined as 19% in assay [3] and 45% in assay [4].
With `C[C@@H]1OC(=O)[C@@H]1NC(=O)OCCCc1ccccc1`, the IC50 in assay [1] (read-out: IC50) worked out at 90 nM.
On to `CC(CCCCc1ccccc1)OC(=O)N[C@H]1C(=O)O[C@H]1C` (mixture of isomers), for which the IC50 in assay [1] (read-out: IC50) was determined as 29 nM.
Take `CCCCCOC(=O)N[C@H]1C(=O)O[C@H]1C`: the IC50 in assay [1] (read-out: IC50) worked out at 760 nM.
The same measure, in the same setting: the value for `CC(CCCCc1ccccc1)OC(=O)N[C@H]1C(=O)O[C@H]1C` (single isomer, unassigned; diastereomer 1) was 18 nM.
